Compound activity: PubChem BioAssay, Johns Hopkins Ion Channel Center
Sampled rows, rich in hits. Any-hit rate of the full collection: about 2.3%.
TRPC4 inh = TRPC4 (mouse) channel inhibition; Q9QUQ5; HEK293 TRPC4beta/mu-opioid, DAMGO-evoked Fluo4 calcium flux; stronger effect = lower value; B-score at 10 µM; 300,000 tested, 0.39% active;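 active means B-score over 3 SD under the library average, no early fluorescence shift, positive overall ratio signal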
Target sequence (Q9QUQ5 whole entry, looked up): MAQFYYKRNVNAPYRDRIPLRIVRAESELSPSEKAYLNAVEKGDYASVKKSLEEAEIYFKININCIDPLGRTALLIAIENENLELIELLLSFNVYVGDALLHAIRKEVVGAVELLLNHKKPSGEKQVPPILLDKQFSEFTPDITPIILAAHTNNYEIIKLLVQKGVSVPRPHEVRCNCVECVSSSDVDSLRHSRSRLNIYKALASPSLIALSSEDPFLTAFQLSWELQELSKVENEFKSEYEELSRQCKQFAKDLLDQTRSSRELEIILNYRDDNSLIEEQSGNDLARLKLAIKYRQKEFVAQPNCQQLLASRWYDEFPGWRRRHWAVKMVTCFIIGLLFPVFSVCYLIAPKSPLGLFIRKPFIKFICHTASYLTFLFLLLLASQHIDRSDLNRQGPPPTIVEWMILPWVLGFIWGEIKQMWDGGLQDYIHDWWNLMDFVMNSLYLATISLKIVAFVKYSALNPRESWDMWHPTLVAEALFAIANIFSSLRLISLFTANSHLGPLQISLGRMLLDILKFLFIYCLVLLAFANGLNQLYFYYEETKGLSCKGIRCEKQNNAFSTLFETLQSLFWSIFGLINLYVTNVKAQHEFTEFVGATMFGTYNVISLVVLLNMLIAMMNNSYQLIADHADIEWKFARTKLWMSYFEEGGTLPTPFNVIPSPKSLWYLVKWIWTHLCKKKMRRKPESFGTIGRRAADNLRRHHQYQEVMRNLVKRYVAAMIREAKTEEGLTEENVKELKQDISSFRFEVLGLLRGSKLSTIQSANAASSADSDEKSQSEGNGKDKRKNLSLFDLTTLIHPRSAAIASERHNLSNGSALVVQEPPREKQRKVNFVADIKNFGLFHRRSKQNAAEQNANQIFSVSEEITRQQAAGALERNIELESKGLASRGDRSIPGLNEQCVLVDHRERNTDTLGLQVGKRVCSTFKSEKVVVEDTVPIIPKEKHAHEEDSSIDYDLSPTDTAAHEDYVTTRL
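Assay system – HEK293 line stably carrying TRPC4beta and mu-opioid receptor · Doses – single dose · Detection – Fluo4 calcium-dye fluorescence, kinetic read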
TRPC6 inh = blocks the mouse TRPC6 cation channel | 310,000 tested, 1.1% active | B-score at 10 µM | HEK293-TRPC6, membrane potential dye, ACh-evoked depolarization; stronger effect = lower value | Q61143;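 active means B-score under library mean minus 3 SD, initial fluorescence not abnormally high, positive integrated signal ratio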;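 further: B-score derived from integrated fluorescence ratio over the kinetic read; more negative B-score means stronger inhibition of depolarization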
TRPC4 agonist = TRPC4 (mouse) channel activation | 310,000 tested, 0.49% active | Q9QUQ5 | HEK293 TRPC4beta/mu-opioid, Fluo4 calcium fluorescence; stronger effect = higher value | B-score at 10 µM;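 active means B-score above 5 SD of library B-scores, and initial fluorescence ratio not above library mean plus 5 SD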;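 further: positive B-score marks a calcium rise read as TRPC4 activation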
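Assay system – TRPC4beta and mu-opioid receptor HEK293 stable cells · Measured by – Fluo4 fluorescence, kinetic · Schedule – dye loading 45 min room temperature, 110 s kinetic read · Read-out – B-scored integrated calcium fluorescence ratio · Controls – buffer and maximal DAMGO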
TRPC6 activator = mouse TRPC6 channel activation; Q61143; HEK293-TRPC6 membrane potential dye fluorescence; stronger effect = higher value; B-score at 10 µM; 310,000 tested, 0.13% active; AID 2550;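 active means B-score of the integrated fluorescence ratio above library mean plus 3 SD, and starting fluorescence ratio within library mean plus 5 SD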;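 further: higher score means more depolarization so channel activation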
TRPC4 potent = allosterically enhances the mouse TRPC4 cation channel | Q9QUQ5 | HEK293 TRPC4beta/mu-opioid, DAMGO EC20, Fluo-4 Ca2+ flux; stronger effect = higher value | B-score at 10 µM | 310,000 tested, 0.42% active | AID 2227;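 active means B-score of calcium response area above 5 SD of library B-scores, with initial fluorescence ratio within 5 SD of library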
TRPC4 spec 2 = second selectivity test of TRPC6 inhibitors: effect on mouse TRPC4; shares compounds with TRPC6 inh; HEK293 TRPC4/MOR, membrane potential dye fluorescence; channel activated by saturating DAMGO dose; inhibition, % at 10 µM; 920 tested, 42% active;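 active means compounds whose fluorescence signal differed from control wells by over 3 SD, either direction, in both duplicate plates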
TRPC4 spec = selectivity of TRPC6 inhibitors: effect on mouse TRPC4; shares compounds with TRPC6 inh; 920 tested, 61% active; activity change, negative = inhibition, % at 10 µM; HEK293 TRPC4/mu-opioid, membrane potential fluorescence; AID 2777;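 active means rise or fall in signal beyond 3 SD of buffer-only wells in both replicate plates, either sign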;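 further: integrated kinetic ratio of fluorescence range over baseline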
HEK293 MPD ctr 2-1 = second counter-screen for TRPC6 inhibitors: parental HEK293 cells; shares compounds with TRPC6 inh; parental HEK293 membrane potential dye fluorescence; maximal acetylcholine challenge after compound addition; signal change vs control, % at 10 µM; 920 tested, 31% active; AID 2779;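 active means membrane potential signal moving either way by over 3 SD of the maximum-effect control, in both duplicate plates, meaning non-specific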
HEK293 MPD ctr-1 = parental HEK293 nonspecific activity of TRPC6 inhibitors | shares compounds with TRPC6 inh | parental HEK293 membrane potential dye fluorescence | membrane potential signal change, % at 10 µM | 920 tested, 60% active;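 active means membrane potential signal shifting up or down by more than 3 SD of buffer-only wells, on both duplicate plates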
HEK293 MPD ctr-2 = checks TRPC6 modulator effects in parental HEK293 cells; 2,400 tested, 51% active; membrane potential signal change, % at 10 µM; membrane potential dye fluorescence; AID 488924; shares compounds with TRPC6 inh;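 active means membrane potential signal moves up or down beyond 5 SD from buffer-only wells, on both duplicate plates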
HEK293 MPD ctr 2-2 = second check of TRPC6 modulator effects in parental HEK293 cells | shares compounds with TRPC6 inh | membrane potential dye fluorescence; after compound, maximal acetylcholine stimulation | inhibition, % at 10 µM | 2,400 tested, 14% active | AID 488926;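 active means membrane potential signal drops by more than 5 SD from the mean control signal, in both duplicate plates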
TRPC4 ctr mod = mouse TRPC4 off-target activity of TRPC6 modulators; shares compounds with TRPC6 inh; HEK293 TRPC4/mu-opioid, membrane potential fluorescence; percent change from control (negative = decrease, positive = increase), % at 10 µM; 2,400 tested, 69% active;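 active means membrane potential signal moved up or down beyond 5 SD of buffer control wells, in both duplicate plates, actives on both sides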
TRPC4 ctr inh 2 = mouse TRPC4 off-target activity of TRPC6 modulators, second screen; AID 488928; shares compounds with TRPC6 inh; inhibition, % at 10 µM; HEK293 TRPC4/mu-opioid, membrane potential dye fluorescence; stimulated with maximal-effect DAMGO; 2,400 tested, 55% active;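 active means drop in membrane potential signal beyond 5 SD of the control wells in both duplicate plates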;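 further: TRPC4 counter screen for TRPC6 hits run under conditions tuned for TRPC6 not TRPC4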
TRPC6 block conf = confirmation of mouse TRPC6 inhibitors | AID 488960 | inhibition, % at 10 µM | HEK293-TRPC6, membrane potential dye, ACh-evoked depolarization | shares compounds with TRPC6 inh | 3,300 tested, 43% active;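 active means fluorescence ratio falls more than 5 SD below the full-stimulation control mean, in both duplicate runs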;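 further: integrated fluorescence ratio of peak minus minimum over baseline after agonist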
TRPC6 act confirm = confirmation of mouse TRPC6 activators; shares compounds with TRPC6 inh; HEK293-TRPC6 membrane potential dye fluorescence, FDSS; activation, % at 10 µM; 2,800 tested, 11% active; AID 488961;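 active means ratio signal rise beyond 5 SD above unstimulated control wells' mean, seen in both duplicate runs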
A number is an active result; i = inactive; nt = no result given.

SMILES	TRPC4 inh	TRPC6 inh	TRPC4 agonist	TRPC6 activator	TRPC4 potent	HEK293 MPD ctr-2	HEK293 MPD ctr 2-2	TRPC4 ctr mod	TRPC4 ctr inh 2	TRPC6 block conf	TRPC6 act confirm	others
COc1cc(/C=C2\C(=O)ON=C2c2ccccc2)cc(Br)c1O	i	i	i	16	i	906%	i	74%	i	i	148%
COc1ccccc1C1=NOC(C(=O)N2CCN(C(=O)c3ccco3)CC2)C1 (stereo not drawn)	i	i	i	i	i	nt	nt	nt	nt	nt	nt
COc1cccc(NC(=O)c2ccccc2-c2ccccc2)c1	i	i	i	i	i	nt	nt	nt	nt	nt	nt
CCc1nnc(NC(=O)CSc2nnc(-c3ccccc3OC)n2-c2ccc(C)cc2)s1	i	i	i	i	i	nt	nt	nt	nt	nt	nt
CCNc1nc(N2CCCCC2)nc(-n2nnc(C(=O)OCC)c2C)n1	i	i	i	12	i	i	i	112%	80%	i	68%
COc1ccc(OCC(O)CNC(=O)c2ccc(OC)cc2)cc1 (stereo not drawn)	i	i	i	i	i	nt	nt	nt	nt	nt	nt
OCCNc1c2ccccc2nc2ccccc12	i	-9.5	i	i	i	-233%	i	-38%	46%	56%	i
N#Cc1c(-c2ccccc2)nc(SCC(=O)NC2CCCCC2)[nH]c1=O	i	i	i	i	i	nt	nt	nt	nt	nt	nt
CC(O)(C#CCN1CCCC1)c1ccccc1 (stereo not drawn)	i	i	i	i	i	nt	nt	nt	nt	nt	nt
CC(Oc1cccc(Cl)c1)C(=O)Nc1cc(S(=O)(=O)N2CCOCC2)ccc1N1CCCCC1 (stereo not drawn)	i	i	i	i	i	nt	nt	nt	nt	nt	nt
Fc1ccc(CNC2CCN(Cc3ccccc3)CC2)cc1	i	i	i	i	i	nt	nt	nt	nt	nt	nt
N#Cc1cccc(C(c2nnnn2CCc2ccccc2)N2CCN(C3CCCCC3)CC2)c1 (stereo not drawn)	i	-5	i	i	i	i	i	i	70%	54%	i
CCN(CC)CCN(Cc1cc2cc3c(cc2[nH]c1=O)OCO3)C(=S)NCc1ccco1	i	-5.5	i	i	i	i	i	i	58%	i	nt
Cc1cc(C)c(OCC(=O)N2CC=C(c3ccccc3)CC2)c(C)c1	i	i	i	i	i	nt	nt	nt	nt	nt	nt
CCOC(=O)c1ccc2ncc(C(=O)OCC)c(NCCN(C)C)c2c1	i	-9.5	i	i	i	nt	nt	nt	nt	i	i	TRPC4 spec 2=i;TRPC4 spec=-19%;HEK293 MPD ctr 2-1=i;HEK293 MPD ctr-1=-296%
COc1ccc(NCc2nnc(SCC(=O)Nc3cccc(C)c3)o2)cc1	i	-6.3	i	i	i	i	i	i	i	i	i
CCOC(=O)N1CCC2(CC1)NCCc1c2[nH]c2ccccc12	i	i	i	i	i	nt	nt	nt	nt	nt	nt
CCN(CC(=O)Nc1ccc(NC(C)=O)cc1)C(=O)COc1ccccc1Cc1ccccc1	i	i	i	i	i	nt	nt	nt	nt	nt	nt
